Measurements from article PMC9121347 (Bioconjugate Chemistry, 2022).

Tests used:
AD (APP/PS1) mice = experiment: Dynamic microPET/CT imaging, AD mice; type: in vivo, mouse; settings: AD (APP/PS1) vs normal (B6SJL) mice; any time point
[1] = tested on: phosphorylation of Akt in hCMEC/D3 monolayers; type: cell-based, human; settings: 100 nM, 20 min, 37 °C in DMEM, Western blot, n = 3
Summary of the method: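 hCMEC/D3 monolayers treated ± test compound (100 nM) in DMEM, 20 min, 37 °C, washed thrice with PBS, lysed in RIPA with protease/phosphatase inhibitors, protein by BCA. […] Blocked in 5% milk; anti-vinculin, Akt, p-Akt (S473) at 1:1000 overnight at 4 °C; dye-conjugated secondary at 1:2000, 1 h RT. p-AKT/AKT ratio, mean ± SD, unpaired t-test.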

Compound	difference in uptake between normal and AD groups (brain and heart) (AD (APP/PS1) mice)	phosphorylation of Akt (p-AKT/AKT ratio) [1]
CNc1ccc(-c2nc3ccc(O)cc3s2)cc1 [[^11C]PIB, N-methyl [^11C] 2-(4′-methylaminophenyl)-6-hydroxy-benzothiazole]	neither of them showed any significant difference in the uptake between normal and AD groups at any time point	–
[18F]c1ccc(-c2ccc3c(c2)[nH]c2ccncc23)cn1 [[^18F]AV1451, 7-(6-[^18F]fluoropyridin-3-yl)-5H-pyrido[4,3-b]indole]	neither of them showed any significant difference in the uptake between normal and AD groups at any time point	–
NOTA-insulin: insulin with p-SCN-Bn-NOTA linked to the lysine residue of chain B; labeling precursor	–	stimulated the phosphorylation of Akt
